Hits are enriched below; roughly 0.95% of the tested compounds scored in any of these assays.
ASAP1 GAP inh: ASAP1 ArfGAP inhibition. hit rate 0.19% among 360,000. AID 624377. Q9ULH1. ASAP1-stimulated ARF1 GTP hydrolysis, GDP FP detection. inhibition, % at 16.5 µM; in the data active = inhibition above about 25%;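 note: 0% = vehicle with enzyme and substrate and 100% = no enzyme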
CSN deneddyl inh: blocks human CSN-mediated cullin deneddylation; Purified CSN, SCF-Nedd8-OG deneddylation, fluorescence polarization; Q92905; inhibition, % at 12.5 µM; hit rate 0.38% among 360,000;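 active = pattern-corrected inhibition above about 35%, with an unprinted fluorescence ratio check between 0.5 and 1.5, limit read from the data, passing the limit was not always enough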;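 note: 0% = enzyme with substrate and 100% = substrate without enzyme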
Target sequence (Q92905 whole entry, looked up, one chain of several): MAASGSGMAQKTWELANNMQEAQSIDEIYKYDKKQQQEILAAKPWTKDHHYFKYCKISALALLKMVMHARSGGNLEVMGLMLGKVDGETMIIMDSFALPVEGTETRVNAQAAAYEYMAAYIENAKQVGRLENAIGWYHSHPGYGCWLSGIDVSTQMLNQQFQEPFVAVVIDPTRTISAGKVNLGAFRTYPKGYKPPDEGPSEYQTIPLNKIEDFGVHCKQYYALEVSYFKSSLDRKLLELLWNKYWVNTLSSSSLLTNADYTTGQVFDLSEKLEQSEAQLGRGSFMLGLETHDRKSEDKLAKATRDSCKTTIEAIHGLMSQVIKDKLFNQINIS
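Material: human Csn5 produced in HEK293T cells; Input: enzyme 0.24 nM; Reagent: SCFSkp2-Nedd8OG substrate at 10 nM final; Dosing: 12.5 µM compound; Incubation: 90 min reaction at room temperature; Detection: fluorescence polarization of the substrate; Evaluation: % inhibition of substrate cleavage by Csn5; Control set: substrate-only high control, full reaction low control.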
ARFGAP1 inhibitor: rat ARFGAP1 inhibition; Q62848; Arfgap1-stimulated ARF1 GTP hydrolysis, GDP FP detection; inhibition, % at 16.5 µM; hit rate 0.26% among 360,000; AID 651572;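 active = inhibition above a per-plate limit, mean inhibition of low control wells plus 3 SD, cut at about 25% in these data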;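 note: 0% = DMSO wells with enzyme and 100% = wells lacking Arfgap1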
Target sequence (Q62848 1-136 limits assumed): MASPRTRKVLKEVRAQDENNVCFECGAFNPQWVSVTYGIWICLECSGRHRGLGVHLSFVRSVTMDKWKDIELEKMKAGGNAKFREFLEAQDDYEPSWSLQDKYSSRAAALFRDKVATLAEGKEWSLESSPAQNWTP
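material = rat Arfgap1 catalytic domain, aa 1-136 | also added = human ARF1(Δ1-17)-GTP substrate | compound dosing = one concentration, 16.5 µM, DMSO 1.26% | times = GTP hydrolysis reaction 2 h at 25 °C | measured by = FP, GDP Alexa 633 tracer displaced from anti-GDP antibody, 620/688 nm | evaluation = percent inhibition of Arfgap1-stimulated GTP hydrolysis | replication = single well per compound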
HNF4A DNA FP: change in binding of human HNF4 alpha to DNA; activity change, % at 10 µM; P41235; hit rate 0.3% among 360,000; AID 1224865; HNF4a-FITC DNA binding, fluorescence polarization, 1 h; in the data active = activity change above about 30%, passing the limit was not always enough
CSN5 deneddyl: validation of inhibitors of human CSN-mediated cullin deneddylation. shares compounds with CSN deneddyl inh. Csn5 deneddylation of SCF-Nedd8OG, fluorescence polarization, 90 min. inhibition, % at 16.6 µM. hit rate 62% among 540; in the data active = inhibition above about 50%;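 note: 0% = DMSO with enzyme and 100% = no enzyme wells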
MMP2 cntr CSN: blocks human MMP-2 in a CSN deneddylation counter-screen; hit rate 33% among 540; shares compounds with CSN deneddyl inh; inhibition, % at 16.6 µM; recombinant MMP-2, FRET substrate fluorescence, 60 min; AID 720655;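 active = corrected plate-normalized z-score of 5 or more, or -5 or less, or inhibition of 15% or more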;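 note: plate controls were DMSO wells with enzyme for no effect and buffer wells lacking MMP-2 for full effect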
Thrombin counter: thrombin (bovine) inhibition, counter-screen for CSN hits; shares compounds with CSN deneddyl inh; bovine thrombin cleavage of Ub4-pepOG, fluorescence polarization; inhibition, % at 16.6 µM; hit rate 49% among 540; AID 720656;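 active = inhibition at or above a set limit, with a fluorescence interference ratio between 0.5 and a set maximum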
The depositor's hits bear a star; . = no result given.

SMILES | ASAP1 GAP inh | CSN deneddyl inh | ARFGAP1 inhibitor | HNF4A DNA FP | CSN5 deneddyl | MMP2 cntr CSN | Thrombin counter
CCN1C(=O)/C(=C/C=C2\N(CC)c3cc(S(=O)(=O)N(C)C)ccc3N2c2ccccc2)SC1=S | 5.1 | 74.5* | -13.4 | 133.2 | 63.5* | -6.2 | 34.2*
CCOC(=O)c1sc2nc3c(SCC(=O)O)cc(C(=O)c4cc(F)ccc4O)cn3c(=O)c2c1C | 8.3 | 75.8* | -21.6 | -5.0 | 22.3 | 33.9* | 2.9
CCOc1ccc(/C=C/C(=O)Nc2ccc(C(N)=O)cc2)cc1OC | 5.4 | -0.8 | 9.6 | 3.3 | . | . | .
COc1ccccc1/C=c1\sc2nc(-c3ccco3)nn2c1=O | . | 38.0* | . | -12.9 | 86.3* | 4.0 | 5.6
C=CCC[C@H](Cc1ccc(F)cc1)C(=O)OC[C@@H](NC(=O)[C@@H](CC=C)CC(=O)N(CCO)Cc1ccccc1)C(C)(C)C | 0.3 | 3.2 | 4.5 | -0.7 | . | . | .
CCOC(=O)c1sc2nc3c(SCC(=O)O)cc(C(=O)c4ccccc4O)cn3c(=O)c2c1C | -6.8 | 47.3* | 4.8 | -64.3 | 109.1* | 22.1* | -27.5
CN(C)S(=O)(=O)c1ccc2c(c1)/C(=C/c1cc3c([nH]1)CCCC3)C(=O)N2 | 14.1 | 53.7* | 1.1 | 96.3 | 74.9* | -11.4 | 36.5
O=C1/C(=C\c2cc(Br)cc(Br)c2O)SC(=S)N1Cc1ccccc1 | . | 45.7* | . | 17.5 | 97.3* | 6.7 | 13.1
O=S1(=O)CC(N2CCCCC2)CN1Cc1cn(Cc2cccc(C(F)(F)F)c2)nn1 (stereo not drawn) | 0.5 | -0.5 | 3.9 | -3.7 | . | . | .
NC1C=CC=C(C(=O)O)C1 (stereo not drawn) | 22.1 | 2.7 | 3.4 | 2.0 | . | . | .
O=C(CSc1nc(-c2ccccc2)nc2c1Cc1ccccc1O2)Nc1ccc(C(=O)O)cc1 | -3.5 | 48.1* | -3.6 | -62.9 | 60.0* | 20.3* | 10.0
O=C(N/N=C/c1c(O)ccc2ccccc12)c1ccc(Br)o1 | 8.4 | 37.2* | -1.3 | 12.6 | 65.9* | 11.5 | 6.1
Cn1cccc1/C=C1\CC(C(C)(C)C)C/C(=C\c2cccn2C)C1=O (stereo not drawn) | 1.6 | 97.3* | 1.7 | 139.9 | 92.8* | -33.7* | 45.4
COC(=O)[C@]12C[C@H](CC(=O)NCCc3ccccc3OC)C(=O)N(Cc3ccc4c(c3)OCO4)C1=C[C@H](COCc1ccccc1)O[C@@H]2C | 17.6 | . | 0.4 | . | . | . | .
N#CCCn1cc(CNC2CCC(O)CC2)c2ccccc21 (stereo not drawn) | -3.7 | 0.5 | 5.7 | -0.9 | . | . | .
CC1(C)C2CCC1(CS(=O)(=O)N1CCOCC1)C(=O)C2 (stereo not drawn) | 4.7 | -0.5 | 10.1 | 1.4 | . | . | .
CCOc1cc(/C=C2/SC(=S)N(Cc3ccccc3)C2=O)ccc1O | -3.3 | 42.4* | 2.3 | 37.6* | 59.2* | -3.3 | 84.7*
O=C(/C=C/c1ccc([N+](=O)[O-])cc1)/C=C/c1ccco1 | 2.8 | 46.4* | -7.0 | -23.5 | 76.7* | 10.3 | 9.3
CCOC(=O)C1=C(C)N=c2s/c(=C\c3ccc(OC(C)=O)c(OCC)c3)c(=O)n2C1/C=C/c1ccccc1 (stereo not drawn) | 14.7 | 7.8 | -2.5 | 7.6 | . | . | .
COCCNC(=O)c1cc2c(c(-c3cccc(-c4cc5ccccc5o4)c3)n1)[C@@H](CCO)N(S(=O)C(C)(C)C)C2 (stereo partly drawn) | -9.9 | 4.9 | 2.7 | 19.8 | . | . | .
Cc1cc(NCCc2c[nH]c3ccccc23)ccc1Nc1cccnc1 | 8.4 | . | 4.5 | . | . | . | .
CC1N(C)c2cc(NC(=O)c3ccco3)c(P(=O)(Nc3ccc([N+](=O)[O-])cc3)N3CCOCC3)cc2C1(C)C (stereo not drawn) | 5.3 | 11.1 | 5.3 | -0.2 | . | . | .
Cc1ccc(S(=O)(=O)N(Cc2ccccc2Cl)C(=O)N2CCN(C)CC2)cc1 | -1.9 | 0.5 | 8.7 | 1.5 | . | . | .
C/C(=N\N=C(N)N)c1ccc(Cl)c(Cl)c1 | -15.8 | 3.0 | -1.4 | -2.5 | . | . | .
O=C(N/N=C/c1ccncc1)c1cccc(S(=O)(=O)Nc2ccc(Cl)cc2)c1 | 5.0 | 72.3* | 10.3 | -26.2 | . | 34.8* | -6.2
COc1cc([N+](=O)[O-])cc(/C=C2/SC(=S)N(Cc3ccccc3)C2=O)c1O | 5.6 | 39.5* | 3.4 | 42.1* | . | -1.1 | 43.6*
O=c1cc(S(=O)(=O)Cc2ccccc2)[nH]c(=O)[nH]1 | -5.5 | -0.4 | -12.6 | 0.6 | . | . | .

Screening data deposited in PubChem BioAssay by several laboratories.
